A selection: hits, their analogues and other compounds. The true share with any hit is near 2.2%.
SUMO Mot1 rescue: blocks SUMOylation pathway, rescuing yeast Mot1-301 growth; S. cerevisiae Mot1-301 growth rescue, ATP luminescence, 38.5C; percent above DMSO median, 100 means doubled; growth rescue, % at 18.8 µM; 320,000 tested, 1% active; AID 2716;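 active = every valid replicate shows activation above 250% relative to neutral control wells; inactive = the rest, any valid replicate at or below 250%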
Cneo AK release: Cryptococcus neoformans lysis via adenylate kinase release | C. neoformans lysis, adenylate kinase release luminescence, 4 h; normalised: neutral wells 0, clomiphene wells 100 | lysis activity, % at 15 µM | 360,000 tested, 0.2% active;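 active = mean lysis activity across replicates of at least 80%, whatever share of replicates individually reach that level; inactive = mean lysis activity below 80%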
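Material: C. neoformans cells; Schedule: 4 h static compound exposure, 37 °C, read 1 h post-reagent; Measured by: adenylate kinase release luminescence; Read-out: signal increase indicating cell lysis; Controls: Clomiphene as positive lysis control.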
PglD DTNB: blocks C. jejuni PglD acetyltransferase activity | purified PglD enzyme, DTNB colorimetric CoA detection | inhibition, % at 12.5 µM | 360,000 tested, 0.098% active; in the data active = inhibition above about 16%, passing the limit was not always enough
CR mimetic SO: lowers age-related superoxide in aged yeast cells | S. cerevisiae aged cells, superoxide DHE fluorescence; stronger effect = lower value | 330,000 tested, 0.18% active | superoxide response (% of plate mean), % at 10 µM;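 active = superoxide response under a set limit, about three screen SD below normal, cut at about 65% in these data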;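 note: yeast aged for seven days with compound at 30 °C before DHE staining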
rRNA inh HTS: inhibitors of bacterial rRNA selective over humanized ribosomes | E. coli WT GFP vs humanized-ribosome RFP mutants, fluorescence, 24 h; stronger effect = lower value; DMSO median 0, no signal -100 | 350,000 tested, 1.6% active | GFP signal change (wild-type ribosome), % (no concentration beside the values);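 active = significant combined selectivity score with lowered wild-type GFP, culture density cut under 30%, mutant RFP and density less affected; inactive = any of these conditions unmet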
Numbers stand for hits; . = inactive; / = no result given; ! = not active in a repeat.

SMILES	SUMO Mot1 rescue	Cneo AK release	PglD DTNB	CR mimetic SO	rRNA inh HTS
CN(C)CC#Cc1ccc([C@@H]2[C@@H](CO)N3C(=O)CN(C(=O)Cc4ccccc4)C[C@@H]23)cc1	/	/	/	/	.
O=S(=O)(c1ccc(F)cc1)N1C[C@@H]2[C@H](c3ccccc31)[C@@H](CO)N2Cc1ccccc1Cl	/	92	.	/	.
CNC[C@@H]1Oc2c(NS(=O)(=O)c3cccs3)cccc2C(=O)N([C@@H](C)CO)C[C@H]1C	/	86.5	.	/	.
COc1ccc2c(c1OC)C(=O)OC2Nc1ccccc1S(=O)(=O)C(F)F (stereo not given)	.	94	.	.	/
O=C1NC[C@H](CCCCN2C[C@H](Cc3ccccc3)N(CC3CCCCC3)C(=O)C2=O)N(CCc2ccc(O)cc2)C1=O	/	/	/	/	-21
COc1ccc(OC)c(N(CC(=O)Nc2ccccc2)S(=O)(=O)c2ccccc2)c1	.	.	.	.	.
CSCc1ccc(C(=O)OCc2nc3ccccc3s2)o1	.	.	.	.	-15.5
CC(C)(C)NC(=S)N/N=C/c1cc(Br)c(O)c(Br)c1	.	/	/	.	-39.5
C=CCn1c(O)c(N=NC(=S)Nc2ccccc2F)c2ccccc21	/	/	/	.	-20.8
C[C@@H]1CN([C@@H](C)CO)C(=O)c2cc(NC(=O)Nc3ccccc3)ccc2O[C@@H](C)CCCCO[C@@H]1CN(C)C(=O)CCCN(C)C	/	.	.	/	.
Cc1c(CCOC(=O)c2ccccc2)sc[n+]1CC(=O)c1ccc(Br)cc1	.	.	.	.	-47.9
COc1ccc(-c2nc3c(C)cc(Br)cn3c2Cc2ccccc2)cc1OC	/	.	.	/	.
O=C(Cc1ccc(NC(=O)C2CCN(C(=O)CCc3ccccc3)CC2)cc1)Nc1cccc(C(=O)N2CCCC2)c1	/	/	/	/	.
C[C@H]1CN([C@@H](C)CO)C(=O)c2ccccc2-c2ccccc2CO[C@@H]1CN(C)S(=O)(=O)c1ccc(C#N)cc1	/	.	.	/	.
Cc1nn(C)cc1NC(=O)C[C@@H]1CC[C@@H]2[C@@H](COc3ccc(NC(=O)Nc4cccc(Cl)c4)cc3C(=O)N2C)O1	/	.	.	/	.
CCc1ccc(O)c(-c2cc(C(=O)Nc3cccnc3)[nH]n2)c1	.	.	.	.	-37
CN(C)CCN=Cc1c(O)n(Cc2ccccc2)c(=O)c2ccccc12	.	.	.	.	-24.0
COC(=O)[C@@H]1[C@@H](CO)[C@@H]2Cn3c(ccc(C4=CCCC4)c3=O)[C@@H]2N1C(=O)C1CCCC1	/	.	.	/	.
CC(=O)NCCc1nc2ccccc2n1CCOc1cccc(C)c1	.	/	/	.	-28
O=C(C1CCCCC1)N1C[C@@H]2[C@H](c3ccccc31)[C@@H](CO)N2C(=O)c1ccccc1	/	.	.	/	.
CCOc1ccccc1N1CCN(C(=S)NCc2ccccc2)CC1	.	.	.	.	-22
C=CCNC(=O)C1CC(=O)N(c2ccc(OCC(=O)Nc3ccc(C)cc3)cc2)C1 (stereo not given)	.	.	.	.	/
CCn1c(CNC(=O)c2ccccc2F)cc2ccccc21	.	.	.	.	.
Cc1noc(C)c1S(=O)(=O)N(C)C[C@H]1OCc2ccccc2-c2ccccc2C(=O)N([C@@H](C)CO)C[C@@H]1C	/	/	/	/	.
C[C@@H]1CCCCO[C@@H](CN(C)Cc2ccncc2)[C@@H](C)CN([C@H](C)CO)C(=O)c2cc(NC(=O)c3ccncc3)ccc2O1	/	93	.	/	.
SMILES	SUMO Mot1 rescue	Cneo AK release	PglD DTNB	CR mimetic SO	rRNA inh HTS
Cc1cc(C(=O)N/N=C/c2ccc(-c3ccc([N+](=O)[O-])cc3Cl)o2)n[nH]1	.	.	.	.	-32
COC(=O)c1ccc2nc(-c3ccco3)c(Cc3cccc(F)c3)n2c1	/	.	.	/	.
CC(C)c1[nH]nc2c1C(c1ccc(OC(=O)c3ccco3)cc1)C(C#N)=C(N)O2 (stereo not given)	.	/	/	.	-27
COc1ccc(N(CC(=O)Nc2ccccc2C(=O)N2CCOCC2)S(=O)(=O)c2ccc(F)cc2)cc1	.	/	/	.	/
CC(C)NC(=O)Nc1ccc2c(c1)C(=O)N([C@@H](C)CO)C[C@@H](C)[C@H](CN(C)Cc1ccncc1)OCCCC[C@@H](C)O2	/	111	.	/	.
COc1ccccc1NC(=O)CN1CCSc2ccccc21	.	/	/	.	-21
C[C@@H]1CN([C@@H](C)CO)C(=O)c2ccccc2-c2ccccc2CO[C@@H]1CN(C)Cc1ccc2c(c1)OCCN2C	/	.	.	/	.
O=C(CSc1nc(C2CC2)nc2ccccc12)Nc1ccccc1Cl	.	.	.	.	.
C[C@]12c3[nH]c4ccc(Cl)cc4c3CCN1C(=O)[C@@H](CC(=O)NCc1ccco1)C[C@@H]2C(=O)N1CCOCC1	/	.	.	.	-23
C[C@@H]1CN([C@@H](C)CO)C(=O)c2cc(N(C)C)ccc2O[C@H]1CN(C)S(=O)(=O)c1ccc(F)cc1	/	.	.	/	.
CC(C)C[C@H]1CN([C@@H](Cc2ccccc2)CN2CCC[C@@H]2CN2C(=O)C(=O)NC[C@@H]2Cc2ccc(O)cc2)C(=O)C(=O)N1CC1CCCCCC1	/	.	.	/	.
C=CCc1cccc(/C=N/NC(=O)C(C)Nc2ccc(C)cc2)c1O (stereo not given)	.	.	.	.	-31.8
CCn1ncc(/C=N\NC(=O)c2ccc3c(c2)c(C)c(C)n3Cc2ccccc2)c1C	.	.	.	.	/
COc1ccccc1C#CC1=CC(=O)CC(C)(C)C1	/	.	.	/	-23
O=C(Nc1ccccc1Cl)ON=C1c2ccccc2-c2ccccc21	.	/	/	.	/
O=C(C1CC1)N1CCN(c2ccc([N+](=O)[O-])cc2-n2cccc2)CC1	.	/	/	.	-29.9
C[C@@H]1CCCCO[C@H](CN(C)Cc2ccncc2)[C@@H](C)CN([C@@H](C)CO)C(=O)c2cc(NC(=O)Nc3ccccc3)ccc2O1	/	81	.	/	.
CC(=O)N(C)C[C@H]1Oc2ncc(-c3cccc(C#N)c3)cc2C(=O)N([C@@H](C)CO)C[C@H]1C	/	.	.	/	.
CC(=O)c1cc2c(cc1NC(=O)CN1CCCCCCC1)OCO2	.	.	.	.	/
N#Cc1ccccc1NC(=O)CN1CCOCC1	.	.	.	.	.
O=C(C[C@H]1C[C@@H]2c3cc(NC(=O)CC4CC4)ccc3O[C@@H]2[C@@H](CO)O1)NCc1cccc(F)c1	/	91	.	/	.
O=C(c1ccc(O)cc1)c1ccc(C(=O)c2ccc(O)cc2)cc1	.	.	.	.	/
CCOC(=O)C1=C(C)N(CCCCCC(=O)O)C(=O)NC1c1cccc([N+](=O)[O-])c1 (stereo not given)	.	.	.	.	.
O=C(C[C@@H]1C[C@@H]2c3cc(NC(=O)C4CCC4)ccc3O[C@@H]2[C@H](CO)O1)NCc1cccc(F)c1	/	86	.	/	.
CC1(C(=O)NS(=O)(=O)c2cccc(C#N)c2)CCN1C(=O)C1(c2ccc(Cl)cc2)CCC1 (stereo not given)	/	.	.	/	-15.2
O=C(O)C[C@H]1C[C@@H]2c3cc(NC(=O)Nc4ccc(F)cc4)ccc3O[C@@H]2[C@@H](CO)O1	/	.	.	/	.
O=C(NCC1CC1)[C@H]1[C@H](CO)[C@H]2Cn3c(ccc(C4=CCCCC4)c3=O)[C@H]2N1Cc1ccccc1F	/	.	.	/	.

Assay outcomes deposited in PubChem BioAssay by several laboratories.
